Data as given in ChEMBL document CHEMBL1123845 (J Med Chem, 1987).
Active and inactive are the calls of the source. The calls are words filed in the database; no cut-off is given here.

The molecules below were run against T1, Polyunsaturated fatty acid 5-lipoxygenase (Rattus norvegicus) (UniProt P12527) (assay: Compound was evaluated for the inhibition of rat basophilic leukemia-1 (RBL-1) 5-Lipoxygenase at 10 uM).
T1 sequence (whole entry): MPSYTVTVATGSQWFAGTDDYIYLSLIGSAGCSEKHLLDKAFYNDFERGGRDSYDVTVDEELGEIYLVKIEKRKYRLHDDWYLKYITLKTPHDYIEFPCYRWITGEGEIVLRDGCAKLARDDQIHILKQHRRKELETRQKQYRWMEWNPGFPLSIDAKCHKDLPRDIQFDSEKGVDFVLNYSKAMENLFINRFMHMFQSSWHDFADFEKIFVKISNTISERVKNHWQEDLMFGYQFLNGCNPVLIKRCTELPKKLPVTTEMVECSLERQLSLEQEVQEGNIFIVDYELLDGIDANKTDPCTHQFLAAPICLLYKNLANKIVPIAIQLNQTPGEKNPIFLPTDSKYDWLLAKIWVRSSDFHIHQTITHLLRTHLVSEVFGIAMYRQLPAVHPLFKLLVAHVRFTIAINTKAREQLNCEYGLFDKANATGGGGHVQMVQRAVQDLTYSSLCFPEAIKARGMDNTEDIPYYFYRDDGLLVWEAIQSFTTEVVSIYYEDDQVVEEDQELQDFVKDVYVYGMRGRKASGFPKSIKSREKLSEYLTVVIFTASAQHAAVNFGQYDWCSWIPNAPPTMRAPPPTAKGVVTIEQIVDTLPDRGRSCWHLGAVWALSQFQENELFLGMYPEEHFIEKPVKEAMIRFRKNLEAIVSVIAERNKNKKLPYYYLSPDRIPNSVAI
Format: cell-based
In short: (§1)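 Enzyme source: 20000g supernatant of sonicated RBL-1 cells (1.5 × 10⁶ cell equivalents) in pH 6.8 BES/PIPES buffer with EDTA, CaCl₂ and NaCl. Compound or 2% DMSO vehicle preincubated 20 min at 37 °C. Reaction started with 66 μM arachidonic acid carrying [¹⁴C] tracer and run 5 min. Acid stop, ether extraction, then TLC. [¹⁴C]5-HETE counted and corrected by [³H]-5-HETE recovery.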

inhibition | Structure (SMILES)
24% | CCCCCC(O)/C=C/C=C/CCCCCCC(=O)O (stereo not given)

Each molecule was assayed against T2, Polyunsaturated fatty acid 5-lipoxygenase (Rattus norvegicus, UniProt P12527) (assay: Inhibition of rat basophilic leukemia-1 (RBL-1) 5-lipoxygenase).
T2 sequence (P12527 whole entry): T1 sequence (whole entry)
Format: cell-based
In short: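 Enzyme source: 20000g supernatant of sonicated RBL-1 cells (1.5 × 10⁶ cell equivalents) in pH 6.8 BES/PIPES buffer with EDTA, CaCl₂ and NaCl. Compound or 2% DMSO vehicle preincubated 20 min at 37 °C. Acid stop, ether extraction, then TLC. [¹⁴C]5-HETE counted and corrected by [³H]-5-HETE recovery.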

Structure (SMILES) | IC50
O=C(O)CCCCCCCCC/C=C/C=C/C(O)CC1CCCC1 (stereo not given) | 61 µM
O=C(O)CCCCCCCCCC#C/C=C/C(O)CC1CCCC1 (stereo not given) | 82 µM
CCCCC[C@H](O)/C=C/C=C\C/C=C\C/C=C\CCCC(=O)O [ICOMUCRET] | 7.3 µM
CCCCC/C=C\C/C=C\C/C=C\C=C\C1CCCC(=O)O1 (stereo not given) | 23 µM
CCCCC[C@H](O)/C=C/C=C\C/C=C\C/C=C\CCCCCC(=O)O | 62 µM
CCCCC[C@H](O)/C=C/C=C\C/C=C\C/C=C\CCCC(=O)OC | 64 µM
CCCCC[C@@H](/C=C/C=C\C/C=C\C/C=C\CCCC(=O)OC)OC(C)=O | 7.2 µM
CCCCC[C@H](O)/C=C/C=C\C/C=C\C=C\C(O)CCCC(=O)O (stereo not given in full) | 270 µM
CCCCC[C@H](O)/C=C/C=C\C/C=C/CCCCC(=O)O | 29 µM
CCCCC[C@H](O)/C=C\C=C/C/C=C\CCCCCCC(=O)O | 77 µM
CCCCC[C@H](O)/C=C/C=C\C/C=C\C/C=C\CCCCCC(=O)OC | 6.5 µM
CCCCCC(=O)/C=C/C=C\C/C=C\C/C=C\CCCC(=O)O | 26 µM
CCCCC[C@@H](/C=C/C=C\C/C=C\C/C=C\CCCC(=O)O)OC(C)=O | 17 µM
CCCCC[C@@H](/C=C/C=C\C/C=C\C/C=C\CCCC(=O)O)OO | 3.4 µM
CCCCC[C@H](O)/C=C/C=C\C/C=C\C=C\C1CCCC(=O)O1 (stereo not given in full) | 25 µM
CCCCC/C=C\C/C=C\C/C=C\C=C\C(O)CCCC(=O)O (stereo not given) | 77 µM

Further lines, results first:

IC50 | Structure (SMILES)
66 µM | CCCCCC(O)/C=C/C#CCCCCCCCCCC(=O)O (stereo not given)
35 µM | CCCCCC(O)/C=C/C=C\CCCCCCCCCC(=O)O (stereo not given)
160 µM | CCCC(O)/C=C/C=C/CCCCCCCCCC(=O)O (stereo not given)
82 µM | CCCCC[C@H](O)/C=C/C=C\CCCCCCCC(=O)O
58 µM | CCCCCC(O)/C=C\C=C\CCCCCCCCCC(=O)O (stereo not given)
27 µM | CCCCCC(O)C#CC#CCCCCCCCCCC(=O)O (stereo not given)
55 µM | CCCCCC(=O)/C=C/C=C\CCCCCCCCCC(=O)O
32 µM | CCCCCCC(O)/C=C/C#CCCCCCCCCCC(=O)O (stereo not given)
260 µM | CCCC(O)/C=C/C#CCCCCCCCCCC(=O)O (stereo not given)
26 µM | CCCCC[C@H](O)/C=C/C=C\CCCCCCCCCC(=O)O
76 µM | CCCCCC(/C=C/C=C\CCCCCCCCCC(=O)O)OC(C)=O (stereo not given)
73 µM | CCCCCC(O)/C=C/C#CCCCCCCCCC(=O)O (stereo not given)

What follows are molecules tested against T1, Polyunsaturated fatty acid 5-lipoxygenase (Rattus norvegicus) (assay: Inhibition of rat basophilic leukemia-1 (RBL-1) 5-Lipoxygenase at 100 uM).
Format: cell-based
In short: as §1

Structure (SMILES) | inhibition
CCCCCC(O)/C=C/C=C/CCCCCC(=O)O (stereo not given) | 17%
CCCCCC(O)c1cccc(OCCCCCCCC(=O)O)c1 (stereo not given) | 23%
COC(=O)CCCCC(O)/C=C/C#CCCCCCCCCCC(=O)O (stereo not given) | 22%
CCCCCC1/C=C/C=C\CCCCCCCCCC(=O)O1 (stereo not given) | 42%
COC(=O)CCCCC(O)/C=C/C=C/CCCCCCCCCC(=O)O (stereo not given) | 31%

Continued, values first:

inhibition | Structure (SMILES)
48% | CCCCCC/C=C/C#CCCCCCCCCCC(=O)O
30% | CCCCCC(O)C#C/C=C/CCCCCCCCCC(=O)O (stereo not given)
16% | CCCCCC/C=C/C=C\CCCCCCCCCC(=O)O
39% | CCCCCC(O)/C=C/C=C/CCCCCCCCC(=O)O (stereo not given)
46% | O=C(O)CCCCCCCCC/C=C\C=C\C(O)CCCCCO (stereo not given)
40% | CCCCCC(/C=C/C#CCCCCCCCCCC(=O)O)OC(C)=O (stereo not given)
24% | CCCCCC(O)/C=C/C#CCCCCCCCC(=O)O (stereo not given)
18% | CCCCCC(O)/C=C/C#CCCCCCCC(=O)O (stereo not given)
44% | CCCCCC(O)/C=C\C=C/CCCCCCCCCC(=O)O (stereo not given)

What follows are molecules tested against T1, Polyunsaturated fatty acid 5-lipoxygenase (Rattus norvegicus) (assay: (§2) Compound was evaluated for the inhibition of rat basophilic leukemia-1 (RBL-1) 5-Lipoxygenase at 100 uM; NS = no significant activity).
Format: cell-based
In short: as §1

Structure (SMILES) | inhibition
CCCCCC(O)/C=C/C#CCCCCCC(=O)O (stereo not given) | inactive
CCCCCC(O)/C=C/C#CCCCCC(=O)O (stereo not given) | inactive

Next, values leading:

inhibition | Structure (SMILES)
inactive | CCCCC[C@H](O)CCCCCCCCCCCCCC(=O)O
inactive | O=C(O)CCCCCCCCCC#C/C=C/C(O)CCCCC(=O)O (stereo not given)

These molecules were tested against T1, Polyunsaturated fatty acid 5-lipoxygenase (Rattus norvegicus) (assay: Compound was evaluated for the inhibition of rat basophilic leukemia-1 (RBL-1) 5-Lipoxygenase at 40 uM).
Format: cell-based
In short: as §1

inhibition | Structure (SMILES)
49% | CCCCCCC(O)/C=C/C=C/CCCCCCCCCC(=O)O (stereo not given)

These molecules were tested against T1, Polyunsaturated fatty acid 5-lipoxygenase (Rattus norvegicus) (assay: Compound was evaluated for the inhibition of rat basophilic leukemia-1 (RBL-1) 5-Lipoxygenase at 300 uM).
Format: cell-based
In short: as §1

inhibition | Structure (SMILES)
46% | CCCC(O)/C=C/C#CCCCCCCCCC(=O)O (stereo not given)
34% | CCCCC[C@H](O)/C=C/C=C\CCCCCCCC(=O)OC
34% | CCCCC[C@H](O)/C=C/C=C\CCCCCCCCCC(=O)OC

The molecules below were run against T2, Polyunsaturated fatty acid 5-lipoxygenase (assay: as §2).
Format: cell-based
In short: as §1

IC50 | Structure (SMILES)
Not Active | CCCCCC(O)/C=C/C=C/CCCCC(=O)O (stereo not given)

What follows are molecules tested against T1, Polyunsaturated fatty acid 5-lipoxygenase (Rattus norvegicus) (assay: Compound was evaluated for the inhibition of rat basophilic leukemia-1 (RBL-1) 5-Lipoxygenase at 75 uM).
Format: cell-based
In short: as §1

inhibition | Structure (SMILES)
36% | CCCCCC(O)CC/C=C\CCCCCCCCCC(=O)O (stereo not given)

Each molecule was assayed against T1, Polyunsaturated fatty acid 5-lipoxygenase (Rattus norvegicus) (assay: Compound was evaluated for the inhibition of rat basophilic leukemia-1 (RBL-1) 5-Lipoxygenase at 33 uM).
Format: cell-based
In short: as §1

inhibition | Structure (SMILES)
16% | CCCCCC1/C=C/C#CCCCCCCCCCC(=O)O1 (stereo not given)

What follows are molecules tested against T1, Polyunsaturated fatty acid 5-lipoxygenase (Rattus norvegicus) (assay: Compound was evaluated for the inhibition of rat basophilic leukemia-1 (RBL-1) 5-Lipoxygenase at 30 uM).
Format: cell-based
In short: as §1

Structure (SMILES) | inhibition
CCCCCC(O)/C=C/C#CCCCCCCCCCC(=O)N(CC)CC (stereo not given) | 49%
CCCCC[C@H](O)/C=C/C=C\CCCCCCCCCC(=O)N(CC)CC | 39%

Next, values leading:

inhibition | Structure (SMILES)
41% | CCCCCC(O)/C=C/C=C/CCCCCCCCCCC(=O)O (stereo not given)
33% | CCCCCC/C=C/C#CCCCCCCCCC(=O)O
24% | CCCCCC(O)/C=C/C#CCCCCCCCCCCC(=O)O (stereo not given)
33% | CCCCCC(O)/C=C/C=C/CCCCCCCCCC(=O)O (stereo not given)
